# From ChEMBL document CHEMBL2401679, “Synthesis and on-target antibacterial activity of novel 3-elongated arylalkoxybenzamide derivatives as inhibitors of the bacterial cell division protein FtsZ” (2013)
# Tested on: Streptococcus pyogenes
# Test: Antibacterial activity against penicillin-susceptible Streptococcus pyogenes after 24 hrs by broth microdilution method
# Assay type: functional
# Conditions: not given
# How it was run: (§1)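 MIC by broth microdilution following the NCCLS standard method. Test strains were penicillin-susceptible: B. subtilis ATCC9372, S. aureus ATCC25923, S. pneumoniae ATCC49619 and Streptococcus pyogenes PS.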
row,Compound,MIC
1,NC(=O)c1cccc(OCCSc2nc3ccccc3s2)c1,> 128 µg/mL
2,NC(=O)c1cccc(OCCCOc2ccc(Cl)cc2)c1,> 128 µg/mL
3,NC(=O)c1cccc(OCCCCCCBr)c1,> 128 µg/mL
4,NC(=O)c1cccc(OCCCCOc2ccc(Cl)cc2)c1,> 128 µg/mL
5,NC(=O)c1cccc(OCCCn2cncn2)c1,> 128 µg/mL
6,NC(=O)c1cccc(OCCCSc2nc3ccccc3[nH]2)c1,> 128 µg/mL
7,COc1ccc(OCCCOc2cccc(C(N)=O)c2)cc1,> 128 µg/mL
8,NC(=O)c1cccc(OCCCCCBr)c1,> 128 µg/mL
9,CCCOCCCCCOc1cccc(C(N)=O)c1,> 128 µg/mL
10,NC(=O)c1cccc(OCCCOc2ccccc2)c1,> 128 µg/mL
11,NC(=O)c1cccc(OCCCCOc2ccc([N+](=O)[O-])cc2)c1,> 128 µg/mL
12,NC(=O)c1cccc(O)c1,> 128 µg/mL
13,NC(=O)c1cccc(OCCCCOc2ccccc2)c1,> 128 µg/mL
14,NC(=O)c1cccc(OCCCOc2ccc([N+](=O)[O-])cc2)c1,> 128 µg/mL
15,NC(=O)c1cccc(OCCCCCCl)c1,> 128 µg/mL

# Tested on: Streptococcus pneumoniae
# Test: Antibacterial activity against penicillin-susceptible Streptococcus pneumoniae ATCC 49619 after 24 hrs by broth microdilution method
# Assay type: functional
# Conditions: ATCC 49619, 24 h
# How it was run: as §1
row,Compound,MIC
1,NC(=O)c1cccc(OCCSc2nc3ccccc3s2)c1,> 128 µg/mL
2,NC(=O)c1cccc(OCCCOc2ccc(Cl)cc2)c1,> 128 µg/mL
3,NC(=O)c1cccc(OCCCCCCBr)c1,> 128 µg/mL
4,NC(=O)c1cccc(OCCCCOc2ccc(Cl)cc2)c1,> 128 µg/mL
5,NC(=O)c1cccc(OCCCn2cncn2)c1,> 128 µg/mL
6,NC(=O)c1cccc(OCCCSc2nc3ccccc3[nH]2)c1,> 128 µg/mL
7,COc1ccc(OCCCOc2cccc(C(N)=O)c2)cc1,> 128 µg/mL
8,NC(=O)c1cccc(OCCCCCBr)c1,> 128 µg/mL
9,CCCOCCCCCOc1cccc(C(N)=O)c1,> 128 µg/mL
10,NC(=O)c1cccc(OCCCOc2ccccc2)c1,> 128 µg/mL
11,NC(=O)c1cccc(OCCCCOc2ccc([N+](=O)[O-])cc2)c1,> 128 µg/mL
12,NC(=O)c1cccc(O)c1,> 128 µg/mL
13,NC(=O)c1cccc(OCCCCOc2ccccc2)c1,128 µg/mL
14,NC(=O)c1cccc(OCCCOc2ccc([N+](=O)[O-])cc2)c1,> 128 µg/mL
15,NC(=O)c1cccc(OCCCCCCl)c1,> 128 µg/mL

# Tested on: Staphylococcus aureus
# Test: Antibacterial activity against penicillin-resistant Staphylococcus aureus clinical isolate after 24 hrs by broth microdilution method
# Assay type: functional
# Conditions: not given
# How it was run: (§2)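 MIC by standard broth microdilution following NCCLS recommendations. S. aureus ATCC29213 is a […] strain. The S. aureus PR strain is a penicillin-resistant clinical isolate that has not been characterized. The MIC was taken as the in vitro antibacterial activity value.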
row,Compound,MIC
1,NC(=O)c1cccc(OCCSc2nc3ccccc3s2)c1,> 128 µg/mL
2,NC(=O)c1cccc(OCCCOc2ccc(Cl)cc2)c1,> 128 µg/mL
3,NC(=O)c1cccc(OCCCCCCBr)c1,64 µg/mL
4,NC(=O)c1cccc(OCCCCOc2ccc(Cl)cc2)c1,> 128 µg/mL
5,NC(=O)c1cccc(OCCCn2cncn2)c1,> 128 µg/mL
6,NC(=O)c1cccc(OCCCSc2nc3ccccc3[nH]2)c1,> 128 µg/mL
7,COc1ccc(OCCCOc2cccc(C(N)=O)c2)cc1,> 128 µg/mL
8,NC(=O)c1cccc(OCCCCCBr)c1,32 µg/mL
9,CCCOCCCCCOc1cccc(C(N)=O)c1,32 µg/mL
10,NC(=O)c1cccc(OCCCOc2ccccc2)c1,> 128 µg/mL
11,NC(=O)c1cccc(OCCCCOc2ccc([N+](=O)[O-])cc2)c1,> 128 µg/mL
12,NC(=O)c1cccc(O)c1,4100 µg/mL
13,NC(=O)c1cccc(OCCCCOc2ccccc2)c1,> 128 µg/mL
14,NC(=O)c1cccc(OCCCOc2ccc([N+](=O)[O-])cc2)c1,> 128 µg/mL
15,NC(=O)c1cccc(OCCCCCCl)c1,32 µg/mL

# Tested on: Staphylococcus aureus
# Test: Antibacterial activity against penicillin-susceptible Staphylococcus aureus ATCC 25923 after 24 hrs by broth microdilution method
# Assay type: functional
# Conditions: ATCC 25923, 24 h
# How it was run: as §1
row,Compound,MIC
1,NC(=O)c1cccc(OCCSc2nc3ccccc3s2)c1,2050 µg/mL
2,NC(=O)c1cccc(OCCCOc2ccc(Cl)cc2)c1,1020 µg/mL
3,NC(=O)c1cccc(OCCCCCCBr)c1,64 µg/mL
4,NC(=O)c1cccc(OCCCCOc2ccc(Cl)cc2)c1,1020 µg/mL
5,NC(=O)c1cccc(OCCCn2cncn2)c1,2050 µg/mL
6,NC(=O)c1cccc(OCCCSc2nc3ccccc3[nH]2)c1,1020 µg/mL
7,COc1ccc(OCCCOc2cccc(C(N)=O)c2)cc1,1020 µg/mL
8,NC(=O)c1cccc(OCCCCCBr)c1,32 µg/mL
9,CCCOCCCCCOc1cccc(C(N)=O)c1,16 µg/mL
10,NC(=O)c1cccc(OCCCOc2ccccc2)c1,1020 µg/mL
11,NC(=O)c1cccc(OCCCCOc2ccc([N+](=O)[O-])cc2)c1,1020 µg/mL
12,NC(=O)c1cccc(O)c1,4100 µg/mL
13,NC(=O)c1cccc(OCCCCOc2ccccc2)c1,1020 µg/mL
14,NC(=O)c1cccc(OCCCOc2ccc([N+](=O)[O-])cc2)c1,1020 µg/mL
15,NC(=O)c1cccc(OCCCCCCl)c1,32 µg/mL

# Tested on: Staphylococcus aureus
# Test: Antibacterial activity against […] Staphylococcus aureus ATCC 29213 after 24 hrs by broth microdilution method
# Assay type: functional
# Conditions: ATCC 29213, 24 h
# How it was run: as §2
row,Compound,MIC
1,NC(=O)c1cccc(OCCSc2nc3ccccc3s2)c1,> 128 µg/mL
2,NC(=O)c1cccc(OCCCOc2ccc(Cl)cc2)c1,> 128 µg/mL
3,NC(=O)c1cccc(OCCCCCCBr)c1,64 µg/mL
4,NC(=O)c1cccc(OCCCCOc2ccc(Cl)cc2)c1,> 128 µg/mL
5,NC(=O)c1cccc(OCCCn2cncn2)c1,> 128 µg/mL
6,NC(=O)c1cccc(OCCCSc2nc3ccccc3[nH]2)c1,> 128 µg/mL
7,COc1ccc(OCCCOc2cccc(C(N)=O)c2)cc1,> 128 µg/mL
8,NC(=O)c1cccc(OCCCCCBr)c1,16 µg/mL
9,CCCOCCCCCOc1cccc(C(N)=O)c1,32 µg/mL
10,NC(=O)c1cccc(OCCCOc2ccccc2)c1,> 128 µg/mL
11,NC(=O)c1cccc(OCCCCOc2ccc([N+](=O)[O-])cc2)c1,> 128 µg/mL
12,NC(=O)c1cccc(O)c1,4100 µg/mL
13,NC(=O)c1cccc(OCCCCOc2ccccc2)c1,> 128 µg/mL
14,NC(=O)c1cccc(OCCCOc2ccc([N+](=O)[O-])cc2)c1,> 128 µg/mL
15,NC(=O)c1cccc(OCCCCCCl)c1,32 µg/mL

# Tested on: Bacillus subtilis
# Test: Antibacterial activity against penicillin-susceptible Bacillus subtilis ATCC 9372 after 24 hrs by broth microdilution method
# Assay type: functional
# Conditions: ATCC 9372, 24 h
# How it was run: as §1
row,Compound,MIC
1,NC(=O)c1cccc(OCCSc2nc3ccccc3s2)c1,32 µg/mL
2,NC(=O)c1cccc(OCCCOc2ccc(Cl)cc2)c1,16 µg/mL
3,NC(=O)c1cccc(OCCCCCCBr)c1,32 µg/mL
4,NC(=O)c1cccc(OCCCCOc2ccc(Cl)cc2)c1,0.5 µg/mL
5,NC(=O)c1cccc(OCCCn2cncn2)c1,32 µg/mL
6,NC(=O)c1cccc(OCCCSc2nc3ccccc3[nH]2)c1,16 µg/mL
7,COc1ccc(OCCCOc2cccc(C(N)=O)c2)cc1,1020 µg/mL
8,NC(=O)c1cccc(OCCCCCBr)c1,64 µg/mL
9,CCCOCCCCCOc1cccc(C(N)=O)c1,32 µg/mL
10,NC(=O)c1cccc(OCCCOc2ccccc2)c1,32 µg/mL
11,NC(=O)c1cccc(OCCCCOc2ccc([N+](=O)[O-])cc2)c1,32 µg/mL
12,NC(=O)c1cccc(O)c1,512 µg/mL
13,NC(=O)c1cccc(OCCCCOc2ccccc2)c1,64 µg/mL
14,NC(=O)c1cccc(OCCCOc2ccc([N+](=O)[O-])cc2)c1,4 µg/mL
15,NC(=O)c1cccc(OCCCCCCl)c1,64 µg/mL

# Tested on: Staphylococcus aureus
# Test: Inhibition of cell division in penicillin-susceptible Staphylococcus aureus ATCC 25923 assessed as lowest concentration required to ballooning after 5 hrs by phase-contrast light microscopy analysis
# Assay type: functional
# Conditions: not given
# How it was run: (§3)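 Cell morphology of B. subtilis ATCC9372 or S. aureus ATCC25923 was examined by phase-contrast light microscopy. The value recorded is the lowest compound concentration at which B. subtilis filamentation or S. aureus ballooning appeared. This is taken as on-target cell division inhibition.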
row,Compound,INH
1,NC(=O)c1cccc(OCCSc2nc3ccccc3s2)c1,1024 µg/mL
2,NC(=O)c1cccc(OCCCOc2ccc(Cl)cc2)c1,512 µg/mL
3,NC(=O)c1cccc(OCCCCCCBr)c1,64 µg/mL
4,NC(=O)c1cccc(OCCCCOc2ccc(Cl)cc2)c1,256 µg/mL
5,NC(=O)c1cccc(OCCCn2cncn2)c1,1024 µg/mL
6,NC(=O)c1cccc(OCCCSc2nc3ccccc3[nH]2)c1,512 µg/mL
7,COc1ccc(OCCCOc2cccc(C(N)=O)c2)cc1,512 µg/mL
8,NC(=O)c1cccc(OCCCCCBr)c1,64 µg/mL
9,CCCOCCCCCOc1cccc(C(N)=O)c1,32 µg/mL
10,NC(=O)c1cccc(OCCCOc2ccccc2)c1,1024 µg/mL
11,NC(=O)c1cccc(OCCCCOc2ccc([N+](=O)[O-])cc2)c1,512 µg/mL
12,NC(=O)c1cccc(O)c1,4096 µg/mL
13,NC(=O)c1cccc(OCCCCOc2ccccc2)c1,512 µg/mL
14,NC(=O)c1cccc(OCCCOc2ccc([N+](=O)[O-])cc2)c1,512 µg/mL
15,NC(=O)c1cccc(OCCCCCCl)c1,32 µg/mL

# Tested on: Bacillus subtilis
# Test: Inhibition of cell division in penicillin-susceptible Bacillus subtilis ATCC 9372 assessed as lowest concentration required to filamentation after 5 hrs by phase-contrast light microscopy analysis
# Assay type: functional
# Conditions: not given
# How it was run: as §3
row,Compound,INH
1,NC(=O)c1cccc(OCCSc2nc3ccccc3s2)c1,16 µg/mL
2,NC(=O)c1cccc(OCCCOc2ccc(Cl)cc2)c1,4 µg/mL
3,NC(=O)c1cccc(OCCCCCCBr)c1,16 µg/mL
4,NC(=O)c1cccc(OCCCCOc2ccc(Cl)cc2)c1,0.25 µg/mL
5,NC(=O)c1cccc(OCCCn2cncn2)c1,16 µg/mL
6,NC(=O)c1cccc(OCCCSc2nc3ccccc3[nH]2)c1,4 µg/mL
7,COc1ccc(OCCCOc2cccc(C(N)=O)c2)cc1,1024 µg/mL
8,NC(=O)c1cccc(OCCCCCBr)c1,32 µg/mL
9,CCCOCCCCCOc1cccc(C(N)=O)c1,8 µg/mL
10,NC(=O)c1cccc(OCCCOc2ccccc2)c1,8 µg/mL
11,NC(=O)c1cccc(OCCCCOc2ccc([N+](=O)[O-])cc2)c1,32 µg/mL
12,NC(=O)c1cccc(O)c1,4096 µg/mL
13,NC(=O)c1cccc(OCCCCOc2ccccc2)c1,32 µg/mL
14,NC(=O)c1cccc(OCCCOc2ccc([N+](=O)[O-])cc2)c1,4 µg/mL
15,NC(=O)c1cccc(OCCCCCCl)c1,32 µg/mL
